Our source for the yeast fitness values is the RNAGym collection of RNA variant scans (doi:10.1126/science.aae0568).

Sequences and labels used below:
B1: tRNA (parent)
chain: GUUCCGUUGGCGUAAUGGUAACGCGUCUCCCUCCUAAGGAGAAGACUGCGGGUUCGAGUCCCGUACGGAACG

Fewer inactive variants are shown than the library holds.

In the data set the parent is B1. Briefly: yeast fitness relative to wild type (ratio to wild type); higher = fitter; tRNA-Arg(CCU), competitive growth, 37 C, YPD. Put shortly:
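Genotype frequency changes were the basis for Darwinian fitness relative to wild type. The frequencies came from 100-nucleotide paired-end sequencing of gene amplicons from the start population and each end population of pooled yeast strains with tRNA-Arg(CCU) gene variants at the native locus. Competition ran in YPD at 37°C for 24 hours in six replicates, genotypes needed ≥ 100 starting reads, and estimates < 0.5 were set to 0.5.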
Consider GUUCCGUUGGCGUAAAAGUAAGGCGUCUCCCUCCUAAGGAGAAGACUGCGGGUUCGAGUCUCGUACGCAACG [U16A G17A C22G C61U G68C], for which the yeast fitness amounted to 0.659. With GUUCCCUUGGCGUAAUGGUAACGCGUCUCCCUCCUAGGGAGAAGACUGCGGGUUCGAGUUCCGUGCGGAACG [G6C A37G C60U A65G] the figure was at most 0.5; with GAUCCGUUGGCGUAAUGGUAAUGCGUCUCCCUCCUAAGGAGAAGACUGCGGGUUCAAGUCCCGUACGGAACG [U2A C22U G56A], 0.551; with GUUCCGUUGGCGUAAUGGUAACGCGUCUCCCUGGUAAGGAGAAGACUGCGGGUUCGAGUCCUGUACGGAACG [C33G C34G C62U], at most 0.5. As to GUUCCGUUGGCGUAAUGGUAAGGCGUCUCCCUCUUAAGGAGACGACUGCGGGUUCGAGUCCCGUACGGUACG [C22G C34U A43C A69U], the yeast fitness is at most 0.5.

As to GUUACGUUGGCGUAAUGGUAACGCGUCUCCCUGCUAAGGAGAAGACAGCGGGUUCGAGUCCCGUACGGAACG [C4A C33G U47A], the yeast fitness stood at 0.625.

With GUUCCGUUGGCGUCAUGGUAACGCGUCUACCUCCUAAGGAGAAGACUGCAGGUUCGAGUCCCGUACGCACCG [A14C C29A G50A G68C A70C], the yeast fitness is at most 0.5. In the case of GUUCCGUUGGCGUAAUGGUUACGCGUGUUCCUCCUAAGGAGAAGACUGCGGGUUCGAGUCCCGUACGGAACG [A20U C27G C29U] it was at most 0.5. For GUUCCGGUGGCGUAAUGGUAACGCGUCUCCCUCCUCAGGAGAAGACUGCGGGUUCGAGUCCCGUACGGAACG [U7G A36C], the yeast fitness was found to be 0.614.

As to GUUCCGUUGGUGUAAUGGUAACGCGUCUCCCUCCUAAGGAGGAGACUGCGGGUUCGAGUCCGGUACGGUACG [C11U A42G C62G A69U], the yeast fitness is at most 0.5. As to GUUCCGUUGGCGUAAUGGUAACGCGUGUCCCUCCUAAGGUGAAGACUGCGGGUUCGAGUCCCGUACGGAACG [C27G A40U], the yeast fitness turned out to be 0.682. In the case of GUUCCGUUGGCGUAAAGGUAACGCGUCUCCCUCCUAAGGUGAAGACUGCGGGUUCGAGUCCCGUACGGAACG [U16A A40U] it was 1; in that of GUUCAGUUGGCGUAAUGGUAACGCGUCUGCCUCCUAAGGAGAAGACUGCGGGUUCGAGUCACGUACGGAACG [C5A C29G C61A], at most 0.5; in that of GAUCCGUUGGCGUAACGGUAACGCGUCUCACUCCUAAGGAGAAGACUGCGGGUUCGAGUCCCGUUCGGAACG [U2A U16C C30A A65U], at most 0.5. GUUCCGUUGGCGAAAUGGUAACGCGUCUCCCUCCUAAGGAGAAGACUGCGGGUUUGAGUCCCGUCCGGAACG [U13A C55U A65C]: the yeast fitness worked out at 0.596.

As for GUUCCGUUGGCGUAAUGGUAACCCGUCUUCCUCCUAAGGAGAAGACUGAGGGUUCGAGUCUCGUACGGAACG [G23C C29U C49A C61U], the yeast fitness is at most 0.5.

GUUCCGUUGGCGUAAUGGUAACGUGUCUCCCUCCUAAGGAGAACACUGCGGGUUCGAGUCCCGUACGGAACG [C24U G44C]: the yeast fitness was determined as 0.825. With GUUCCGUUGGCGUAAUGGCAACGCGUCUCCCUCCUAAGGAGAAGACUGCGGGUUCGAGUCCCGUGCGGAACG [U19C A65G] the figure was 1. With GUUAGGUUGGCGUAAUGGUAACGCGUCUCCCUCCUAAGGAGAAGACUGCGGGAUCGAGUCCCGUACGGAACG [C4A C5G U53A] the figure was at most 0.5; with GUUCCGUUGGCGUAAUGGUAAUGCGUCUCCCUCCUAAGGAGAAGACUGCGGAUUAGAGUCCCGUACGGCACG [C22U G52A C55A A69C], at most 0.5.

With GUUCCGUUGGCGUAAUGGUAAUGCGUCUCUCUUCUAAGGAGAAGCCUGCGGGUUCGAGUCCCGUAUGGAACG [C22U C30U C33U A45C C66U], the yeast fitness was at most 0.5. In the case of GUUCCAUUGGCGUAUUGGUAAAGCGUCUCCCUCCUAAGGAGAAGACUGCGGGUUCGAGUCCCGUACGGAACG [G6A A15U C22A] it was at most 0.5. In the case of GUACCGUUCGCGUAAUGGUAACGCGUCUCCCUCCUAAGGAGAAGAGUGCGGGUUCGAGUCCCGUACGGAACG [U3A G9C C46G] it was 0.533. Consider GUUCCGUUGGCGUAAUGGUAACGCGUCUCCCUCCUCAGGAGAAGACACCGGGUUCGCGUCCCGUUCGGAACG [A36C U47A G48C A57C A65U], for which the yeast fitness was at most 0.5. GUUCCGUUGGCGUAAUGGUAACGCGUAUCCCUCCUAACGAGAAGACUGCGGGUUCGAGUCCCGUACGGAACG [C27A G38C]: the yeast fitness stood at 0.609. Take GUUCCGUUGGCGUAAUGGUAACGCGUCUCCCUCGUAAGGGGAAGACUCCGGGUUCGAGUCCCAUAUGGAACG [C34G A40G G48C G63A C66U]: the yeast fitness was determined as 0.605. In the case of GGUCCGUUGGCAUAAUGGUAACGCGUCUCCCUCAUAGGGAGAAGACUGCGGGUUCGAGUCCCGUACGGAACG [U2G G12A C34A A37G] it was at most 0.5; in that of GUUCCGUUGGCGUAAUGGUAACGCGUCUCCCCCCUAAGGAGAAGACUGCGGGUUCGAGUCCCGUUCAGAACG [U32C A65U G67A], 0.646. With GUUCCGUUGGCGUAAUGGUAACGCGUUUCCCUGGUAAGGAGAAAACUGCAGAUUCGAGUCCCGUACGGAACG [C27U C33G C34G G44A G50A G52A] the figure was 0.558; with GUUCCGUUGGCGUAAUGGUUAAGCGUCUCCCUCCUAAGGAGAAGACUGCGGGUUCGAGUCAGGUACGAAACG [A20U C22A C61A C62G G68A], at most 0.5; with GUUCCGUUGGCGUAGUGGUAACGCGUCUCCCUCCUAAGGAGAAGACUGCGGGUUCGCGUCCCGUACGGAACG [A15G A57C], 0.636. Regarding GUUCCGUUGGCGUCUUGGUAACGCGUCUCUCUCGUAAGGAGAGGACUCUGGGUUCGAGUCUCGUACGGAACG [A14C A15U C30U C34G A43G G48C C49U C61U], the yeast fitness was at most 0.5. With GUUCCGUUGGCGUAAUGGUAACGCGUCUCCCACCUAAGGAGAAGACUGCGGGUUCGAGUCCCGUAAGGAACG [U32A C66A], the yeast fitness was 0.614.

As to GUUCCGUUGGCGUAAUGGUAACGCGUCUCCCUUCUAAGGAGAAGACUGCGGGUUCGGGUCCCGUACGGAACG [C33U A57G], the yeast fitness stood at 0.628. GUUCCGUUGGCGUAAUGGUAACGCGACUCCCUCCUAAGGAGAAGAUUGCCGGUACGAGUCCCGUACGGAACG [U26A C46U G50C U54A]: the yeast fitness was 0.579. On to GUUCCGUUGGCGUAAUGGUAAAGCGUCUGCCUCCUAAGGAGAAGACUGCGGGUUCGAAUCCCGUACCGAACG [C22A C29G G58A G67C], for which the yeast fitness is at most 0.5. With GUUCCGUUGGCGUAAUGGUUACGCGUCUCCCUCCUAAGGAGAAGAAUGCGGGUUCGAGUCCCGUACGGAACG [A20U C46A] the figure was 0.858.
